Screening results from PubChem BioAssay.
M4 ag – human M4 muscarinic receptor agonists, primary screen, CHO-K1 cells, Fluo-8 calcium fluorescence; AID 624127, 2012; activation, % at 3 µM; CHO-K1 hM4/Gqi5; vehicle 0%, full acetylcholine response 100%; hit rate 0.14% among 360,000;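 active = activation above the run mean over all test wells plus 3 SD, cut at about 32% in these data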;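 also: peak over basal fluorescence ratio per well then scaled between controls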
CHRM4 antagonist – human M4 muscarinic receptor antagonists, primary screen, CHO cells, Fluo-8 calcium fluorescence; Muscarinic acetylcholine receptor M4 (Homo sapiens), P08173; CHO-hM4 cells, ACh EC80; inhibition, % at 3 µM; hit rate 0.73% among 360,000; AID 624125, 2012;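 active = inhibition above its plate's cutoff, the mean inhibition of sample wells plus 3 SD, cut at about 27% in these data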
M5 PAM – human M5 muscarinic receptor positive allosteric modulators, primary screen, CHO-K1 cells, Fluo-8 calcium fluorescence | activation, % at 3 µM | hit rate 0.3% among 360,000 | CHO-K1 hM5, ACh EC20 PAM; 0% = ACh EC20, 100% = ACh EC100 | Muscarinic acetylcholine receptor M5 (Homo sapiens), P08912;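 active = activation above the run cutoff, the mean activation of all test compounds plus 3 SD, cut at about 18% in these data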
Target sequence (P08912 whole entry, looked up): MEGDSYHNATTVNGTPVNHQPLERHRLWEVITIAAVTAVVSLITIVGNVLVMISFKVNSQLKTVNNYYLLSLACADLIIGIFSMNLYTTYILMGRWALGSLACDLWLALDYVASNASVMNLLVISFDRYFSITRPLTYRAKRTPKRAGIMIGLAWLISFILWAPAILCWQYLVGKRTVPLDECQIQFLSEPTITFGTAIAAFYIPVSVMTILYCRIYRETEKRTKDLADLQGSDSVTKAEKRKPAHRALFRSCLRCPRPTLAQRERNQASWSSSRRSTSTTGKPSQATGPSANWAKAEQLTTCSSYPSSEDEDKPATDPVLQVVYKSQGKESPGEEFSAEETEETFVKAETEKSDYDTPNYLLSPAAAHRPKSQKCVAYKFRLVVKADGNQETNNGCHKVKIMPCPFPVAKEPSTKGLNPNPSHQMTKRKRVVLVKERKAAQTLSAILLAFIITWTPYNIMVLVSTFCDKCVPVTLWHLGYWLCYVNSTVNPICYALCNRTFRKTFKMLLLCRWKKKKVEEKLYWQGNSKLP
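Assay system: CHO-K1 hM5 cells / Incubation: Fluo-8 loading 80 min at 37 °C plus 30 min room temperature / Technique: Fluo-8 calcium dye fluorescence, kinetic read / Repeats: single replicate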
M5 antag – human M5 muscarinic receptor antagonists, primary screen, CHO cells, Fluo-8 calcium fluorescence | hit rate 0.59% among 360,000 | Muscarinic acetylcholine receptor M5 (Homo sapiens), P08912 | CHO-hM5 cells, ACh EC80 | inhibition, % at 3 µM;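 active = inhibition above a per-plate cutoff, the mean of that plate's test compounds plus 3 SD, cut at about 27% in these data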
M5 ag – human M5 muscarinic receptor agonists, primary screen, CHO-K1 cells, Fluo-8 calcium fluorescence; CHO-K1 hM5 cells; 0% DMSO wells, 100% maximal acetylcholine response; activation, % at 3 µM; hit rate 0.19% among 360,000; AID 624037, 2012;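 active = activation above the run's mean over test compounds plus 3 SD, cut at about 23% in these data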;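 also: signal is peak over basal fluorescence ratio across the kinetic read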
M4 PAM – human M4 muscarinic receptor positive allosteric modulators, primary screen, CHO-K1 cells, Fluo-8 calcium fluorescence | hit rate 0.4% among 360,000 | activation, % at 3 µM | CHO-K1 hM4/Gqi5, ACh EC20; 0% = ACh EC20, 100% = maximal ACh;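 active = activation above its plate's cutoff, the mean activation of sample wells plus 3 SD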
Each line names hits and unclear results; the compound was inactive in the other large screens; ! = not active in a repeat. Only some compounds are listed: those with a hit (about 1.8% of all), similar ones and a draw of the others.

CO/N=C/c1ccc(N2CCN(C(=O)c3ccc(Cl)cc3Cl)CC2)c([N+](=O)[O-])c1	CHRM4 antagonist 40.4
O=C(CN1CCCC1)N1c2ccccc2Sc2ccc(Cl)cc21	CHRM4 antagonist 94, M5 antag 96
COc1ccc(C)cc1NC(=O)CSc1ccc(-c2ccco2)nn1	none
O=C1NC(=S)S/C1=C\C=C\c1ccc([N+](=O)[O-])o1	CHRM4 antagonist 68, M5 antag 48, M5 ag 26
Cc1sc2ncnc(Nc3ccccc3)c2c1C	none
CCN1C(=O)[C@H]2[C@@H](c3ccc(C(F)(F)F)cc3)N[C@]3(CCCN(Cc4ccco4)C3=O)[C@H]2C1=O	none
Cc1cc(O)ccc1-c1cc(C(=O)NCc2ccc(F)cc2)[nH]n1	M5 ag 33
Brc1ccc(-c2nnc3c4ccccc4nc(N4CCOCC4)n23)cc1	M4 PAM 40.0
COC(=O)c1nccnc1N	none
CCOc1ccc(NS(=O)(=O)c2ccc(C(=O)NCC(c3cccs3)N3CCOCC3)cc2)cc1 (centres undefined)	M4 ag 39, M5 ag 50
Cn1c(SCC(=O)NC2CCCC2)nnc1-c1ccncc1	none
OCCN(CC#CC(O)(c1ccccc1)c1cccc(F)c1)CCO (centres undefined)	none
O=S(=O)(Nc1cc(Sc2ncn[nH]2)c(O)c2ccccc12)c1ccccc1	M5 antag 28.4
O=C(Cc1ccc(Br)cc1)OCC(=O)c1ccc2c(c1)OCCO2	M4 PAM 29.7
CC(C)C[C@H](NC(=O)c1nc[nH]c1C(=O)N1CCN(C(=O)OC(C)(C)C)CC1)C(=O)OC(C)(C)C	M4 PAM 25
O=C(CCCOc1ccccc1)Nc1nccs1	none
CCN(CC)c1c([N+](=O)[O-])c(=O)n(C)c2ccccc12	none
CCN(CC)CCNC1=NCCn2c1cc1cc(OC)ccc12	M5 PAM 20
COc1ccc(N(CC(=O)N/N=C/c2ccc(C(=O)O)cc2)S(=O)(=O)c2ccc(NC(C)=O)cc2)cc1	M4 PAM 22.1
CC(OC(=O)CNC(=O)c1cccs1)C(=O)Nc1ccc(S(N)(=O)=O)cc1 (centres undefined)	none
O=[N+]([O-])c1ccc2c(c1)Cc1cc(F)ccc1-2	none
Cc1ccc2c(Cl)cc(Cl)c(OCC(=O)NC3CCS(=O)(=O)C3)c2n1 (centres undefined)	none
CCCC(NC(=O)Cc1c(C)c2c(cc(C)c3c(C)coc32)oc1=O)C(=O)O (centres undefined)	none
O=C(NCC(c1cccs1)N1CCOCC1)c1ccccc1NS(=O)(=O)c1ccc(Cl)c([N+](=O)[O-])c1 (centres undefined)	M5 antag 43
Cc1cc(/C=C2/SC(=S)N(c3ccc([N+](=O)[O-])cc3)C2=O)c(C)n1-c1cccnc1	none
O=C(NCCCn1ccnc1)C(=O)NCC(c1ccco1)N1CCN(c2ccccc2)CC1 (centres undefined)	CHRM4 antagonist 33
Cc1ccc(C)c(S(=O)(=O)N2CCC(c3nc4c(nnn4Cc4ccc5c(c4)OCCO5)c(=O)[nH]3)CC2)c1	CHRM4 antagonist 42
Cc1scc2c1N(C(=O)CN1CCN(C)CC1)c1ccccc1NC2=O	CHRM4 antagonist 98, M5 antag 99
CCCCNc1c(-c2ccc(SC3CCCCC3)cc2)nc2ccccn12	none
CN1CCc2cccc3c2[C@H]1Cc1ccc(O)c(O)c1-3	CHRM4 antagonist 81!
CCc1c(C)nc(SCC(N)=O)c(C#N)c1C	none
CCCN(CC(=O)Nc1ccccc1C)C(=O)c1cccc(S(=O)(=O)N2CCc3ccccc3C2)c1	M5 antag 28
